We go through eleven compounds from ChEMBL document CHEMBL1124866, “Synthesis and activity of NAcSerAspLysPro analogues on cellular interactions between T-cell and erythrocytes in rosette formation” (1990).

For assay [1], the system named is Jurkat. Put plainly: (§1) Activity on rosetting of jurkat T-cells with SRBC at the concentration of 10e-6 M. In kind it is functional, Homo sapiens.
The test system of assay [2] is Jurkat. Description: Activity on rosetting of jurkat T-cells with SRBC at the concentration of 0 M. In kind it is functional, Homo sapiens.
Assay [3] concerns Jurkat. Description: Activity on rosetting of jurkat T-cells with SRBC at the concentration of 10e-4 M; Not significant. In kind it is functional, cell-based. The note with it: Homo sapiens.
Assay [4] has as its system Jurkat. Description: (§2) Activity on rosetting of jurkat T-cells with SRBC at the concentration of 10e-5 M. It counts as functional, Homo sapiens.
Assay [5] concerns Jurkat. Put plainly: Activity on rosetting of jurkat T-cells with SRBC at the concentration of 10e-5 M; Not significant. In kind it is functional, cell-based. The conditions noted are these: Homo sapiens.
Assay [6] deals with Jurkat. Put plainly: Activity on rosetting of jurkat T-cells with SRBC at the concentration of 10e-7 M; Not significant. In kind it is functional, cell-based. The note with it: Homo sapiens, at 0.1 µM. The method, boiled down: (§3)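 Jurkat T lymphoma cells kept in RPMI 1640 with 10% heat-inactivated FCS, washed three times before use; SRBC washed three times. Jurkat cells (2 × 10^6 cells/mL, 2.10⁵ cells) preincubated with peptide in RPMI for 10 min at 4 °C. SRBC (2 × 10^8 cells/mL) added, centrifuged 5 min at 200g, held overnight at 4 °C. Rosettes (three erythrocytes per lymphocyte) counted blind by hemocytometer; three experiments in quadruplicate; % inhibition.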

The test system of assay [7] is Jurkat. Put plainly: Activity on rosetting of jurkat T-cells with SRBC at the concentration of 10e-9 M. In kind it is functional, Homo sapiens.
Assay [8] relates to Jurkat. Description: Activity on rosetting of jurkat T-cells with SRBC at the concentration of 10e-11 M; Not significant. It counts as functional, cell-based. The conditions noted are these: Homo sapiens, at 10 pM. A digest of the protocol:
as §3

Assay [9] has as its system Jurkat. Description: Activity on rosetting of jurkat T-cells with SRBC at the concentration of 10e-8 M; Not significant. In kind it is functional, cell-based. The note with it: Homo sapiens, at 0.01 µM. The method, boiled down: as §3
Assay [10] has as its system Jurkat. Put plainly: (§4) Activity on rosetting of jurkat T-cells with SRBC at the concentration of 10e-11 M. In kind it is functional, Homo sapiens.
Assay [11] relates to Jurkat. Put plainly: (§5) Activity on rosetting of jurkat T-cells with SRBC at the concentration of 10e-4 M. In kind it is functional, Homo sapiens.
For assay [12], the system named is Jurkat. Description: Activity on rosetting of jurkat T-cells with SRBC at the concentration of 10e-9 M; Not significant. It counts as functional, cell-based. The note with it: Homo sapiens, at 0.001 µM. The method, boiled down:
as §3

Assay [13] deals with Jurkat. Description: (§6) Activity on rosetting of jurkat T-cells with SRBC at the concentration of 10e-8 M. It counts as functional, Homo sapiens.
The subject of assay [14] is Jurkat. Description: Activity on rosetting of jurkat T-cells with SRBC at the concentration of 10e-10 M; Not significant. The conditions noted are these: Homo sapiens, at 0.0001 µM. It counts as functional, cell-based. A digest of the protocol:
as §3

In assay [15] the test system is Jurkat. Description: (§7) Activity on rosetting of jurkat T-cells with SRBC at the concentration of 10e-7 M. It counts as functional, Homo sapiens.
The test system of assay [16] is Jurkat. Description: Activity on rosetting of jurkat T-cells with SRBC at the concentration of 10e-6 M; Not significant. In kind it is functional, cell-based. The note with it: Homo sapiens.
In assay [17] the test system is Jurkat. Description: (§8) Activity on rosetting of jurkat T-cells with SRBC at the concentration of 10e-10 M. It counts as functional, Homo sapiens.
In assay [18] the test system is Jurkat. Described as §2. It counts as functional. The conditions noted are these: Homo sapiens.
The subject of assay [19] is Jurkat. The assay is described as §1. In kind it is functional. The note with it: Homo sapiens.
Assay [20] concerns Jurkat. Described as §5. The conditions noted are these: Homo sapiens. It counts as functional.
The test system of assay [21] is Jurkat. Put plainly: Activity on rosetting of jurkat T-cells with SRBC at the concentration of 10e-14 M. It counts as functional, Homo sapiens.
The test system of assay [22] is Jurkat. Put plainly: Activity on rosetting of jurkat T-cells with SRBC at the concentration of 10e-13 M. In kind it is functional, Homo sapiens.
Assay [23] concerns Jurkat. Description: Activity on rosetting of jurkat T-cells with SRBC at the concentration of 10e-12 M. It counts as functional, Homo sapiens.
Assay [24] concerns Jurkat. Put plainly: Activity on rosetting of jurkat T-cells with SRBC at the concentration of 10e-13 M; Not significant. In kind it is functional, cell-based. The note with it: Homo sapiens.
Assay [25] deals with Jurkat. The description is as §8. It counts as functional. The note with it: Homo sapiens.
The test system of assay [26] is Jurkat. Described as §4. The conditions noted are these: Homo sapiens. In kind it is functional.
Assay [27] has as its system Jurkat. Put plainly: Activity on rosetting of jurkat T-cells with SRBC at the concentration of 10e-14 M; Not significant. It counts as functional, cell-based. The conditions noted are these: Homo sapiens.
Assay [28] concerns Jurkat. The assay is described as §6. It counts as functional. The note with it: Homo sapiens.
Assay [29] relates to Jurkat. Description: Activity on rosetting of jurkat T-cells with SRBC at the concentration of 10e-15 M. In kind it is functional, Homo sapiens.
Assay [30] relates to Jurkat. Description: Activity on rosetting of jurkat T-cells with SRBC at the concentration of 10e-15 M; Not significant. It counts as functional, cell-based. The note with it: Homo sapiens.
In assay [31] the test system is Jurkat. The description is as §7. The conditions noted are these: Homo sapiens. In kind it is functional.
In assay [32] the test system is Jurkat. Put plainly: Activity on rosetting of jurkat T-cells with SRBC at the concentration of 10e-12 M; Not significant. It counts as functional, cell-based. The conditions noted are these: Homo sapiens.

The source made the active and inactive calls. The calls are words filed in the database; no cut-off is given here. Square brackets hold non-standard residues; d marks the D form. Peptide text beside a SMILES is read from it. Orn = NCCC[C@H](N)C(=O)O

As to `CC(=O)N[C@@H](C)C(=O)N[C@@H](CC(=O)O)C(=O)N[C@@H](CCCCN)C(=O)N1CCC[C@H]1C(=O)O` (Ac-ADKP-OH), the “No. of rosettes/100 Jurkat T cells” value in [1] came to 59; in assay [2], 60; in assay [4] it was 57; in [7], 64; in assay [10], 56; in assay [11], 54. The “No. of rosettes/100 Jurkat T cells” value is listed as 63 in assay [13], 59 in assay [15] and 56 in assay [17]. Also, the inhibition result in [3], in assay [5], in [6], in assay [8], in assay [9] and in [12] was “inactive” throughout. The inhibition result in assay [14] and in assay [16] was “inactive” each time.
In the case of `CC(=O)N[C@@H](CO)C(=O)N[C@@H](CC(=O)O)C(=O)N[C@@H](CCCN)C(=O)N1CCC[C@H]1C(=O)O` (Ac-SD[Orn]P-OH), the “No. of rosettes/100 Jurkat T cells” value in assay [1] was found to be 52; in assay [2] it was 58; in assay [4] it was 52; in assay [11], 54. Also, the inhibition entry in assay [3], in [5] and in assay [16] was “inactive” in each case.
As to `CC(=O)N[C@@H](CO)C(=O)N[C@@H](CCC(=O)O)C(=O)N[C@@H](CCCCN)C(=O)N1CCC[C@H]1C(=O)O` (Ac-SEKP-OH), the “No. of rosettes/100 Jurkat T cells” value in assay [1] came out at 35; in assay [2], 47; in [4], 29; in assay [7], 43; in assay [10], 45; in assay [13] it was 42. Besides, the “No. of rosettes/100 Jurkat T cells” value in [15] was 41; in [17], 46. Further, the inhibition entry in [6], in assay [8], in assay [9], in [12] and in assay [14] was “inactive” in each case. Also, in assay [18], the inhibition at 10 µM is 37%. Besides, the inhibition at 1 µM in assay [19] was found to be 25%.
Turning to `CC(=O)N[C@@H](CO)C(=O)N[C@@H](CC(=O)O)C(=O)O` (Ac-Ser-Asp-OH), the “No. of rosettes/100 Jurkat T cells” value is recorded as 46 in assay [1]; 56 in assay [2]; 39 in assay [4]; 51 in assay [7]; 58 in [10]; 39 in [11]. Also, the results for the “No. of rosettes/100 Jurkat T cells” value in [13], in assay [15] and in assay [17] were 54, 52 and 57, respectively. Moreover, the inhibition entry in [6], in [8], in assay [9], in [12] and in assay [14] was “inactive” each time. For the same compound, the inhibition at 100 µM in assay [20] came to 30%. In [18], testing at 10 µM gave an inhibition of 30%. The same compound yielded an inhibition at 1 µM in assay [19] of 18%.
For the compound `NCCCC[C@H](NC(=O)[C@@H](N)CC(=O)O)C(=O)O` (H-Asp-Lys-OH), the “No. of rosettes/100 Jurkat T cells” value in [2] turned out to be 56; in assay [4], 56; in assay [11], 53; in assay [13] it was 58. The inhibition result in assay [3], in assay [5] and in [9] was “inactive” throughout.
As for `NCCCC[C@H](NC(=O)[C@@H](N)CC(=O)O)C(=O)N1CCC[C@H]1C(=O)O` (H-Asp-Lys-Pro-OH), the “No. of rosettes/100 Jurkat T cells” value in assay [2] amounted to 54; in [4] it was 57; in assay [11], 55. For the same compound, the inhibition entry in [3] and in assay [5] was “inactive” each time.
For the compound `NCCCC[C@H](NC(=O)[C@H](CC(=O)O)NC(=O)[C@@H](N)CO)C(=O)N1CCC[C@H]1C(=O)O` (H-SDKP-OH), the “No. of rosettes/100 Jurkat T cells” value in assay [21] was 61; in assay [22], 58; in [23] it was 59; in [1] it was 50; in [2], 63; in [4], 49. Besides, the “No. of rosettes/100 Jurkat T cells” value in [10] worked out at 55; in assay [11], 47; in assay [13], 56; in [29], 60; in assay [15] it was 54; in assay [17], 55. Further, the inhibition result in assay [24], in [27], in [30] and in assay [32] was “inactive” each time. Further, the inhibition at 0.0001 µM in assay [25] was 13%. This compound also showed an inhibition at 10 pM in assay [26] of 13%. The same compound had an inhibition at 100 µM in assay [20] of 25%. In assay [18], the inhibition at 10 µM turned out to be 22%. The compound also registered an inhibition at 0.01 µM in assay [28] of 11%. For the same compound, 1 µM produced 20% inhibition in assay [19]. This compound gave an inhibition at 0.1 µM in assay [31] of 14%.
For `N[C@@H](CO)C(=O)N[C@@H](CC(=O)O)C(=O)O` (H-Ser-Asp-OH), the “No. of rosettes/100 Jurkat T cells” value in [1] was found to be 55; in [2], 51; in [4] it was 55; in [7], 64; in assay [11] it was 46; in assay [13] it was 55. Further, in assay [15], the “No. of rosettes/100 Jurkat T cells” value came to 58. Further, the inhibition entry in assay [5], in assay [6], in [9], in [12] and in assay [16] was “inactive” in each case. In [20], the inhibition at 100 µM was found to be 31%.
As for `CC(=O)N[C@@H](CO)C(=O)N[C@@H](CC(=O)O)C(=O)N[C@@H](CCCCN)C(=O)N1CCC[C@H]1C(=O)O` (stereo in doubt; form 1), the inhibition entry in [8] and in assay [14] was “inactive” throughout.
For `CC(=O)N[C@@H](CO)C(=O)N[C@@H](CC(=O)O)C(=O)N[C@@H](CCCCN)C(=O)N1CCC[C@H]1C(=O)O` (stereo in doubt; form 2), the inhibition result in [3], in [5], in assay [6], in assay [9], in assay [14] and in [16] was “inactive” each time.
`CC(=O)N[C@@H](CO)C(=O)N[C@@H](CC(=O)O)C(=O)N[C@@H](CCCCN)C(=O)N1CCC[C@H]1C(=O)O` (stereo in doubt; form 2) [GORALATIDE]: the “No. of rosettes/100 Jurkat T cells” value in [1] was found to be 76; in assay [2], 82; in assay [4], 78; in [11] it was 80; in assay [13], 83; in [15], 83. Also, the “No. of rosettes/100 Jurkat T cells” value in assay [17] stood at 83.
